Compound activity (PubChem)
OX1R antag-1 = antagonists of human orexin 1 receptor (OX1R); Orexin/Hypocretin receptor type 1 (Homo sapiens), O43613; 1.8% of 330,000 active; inhibition, % at 6.6 µM; OX1R-expressing cells, FRET antagonist read-out; AID 485270, 2010; in the data active means inhibition mostly above about 38%, no sharp cut-off; inactive means mostly below about 40%;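 further: 0% = agonist challenge alone and 100% = reference antagonist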
Target sequence (O43613 whole entry, looked up): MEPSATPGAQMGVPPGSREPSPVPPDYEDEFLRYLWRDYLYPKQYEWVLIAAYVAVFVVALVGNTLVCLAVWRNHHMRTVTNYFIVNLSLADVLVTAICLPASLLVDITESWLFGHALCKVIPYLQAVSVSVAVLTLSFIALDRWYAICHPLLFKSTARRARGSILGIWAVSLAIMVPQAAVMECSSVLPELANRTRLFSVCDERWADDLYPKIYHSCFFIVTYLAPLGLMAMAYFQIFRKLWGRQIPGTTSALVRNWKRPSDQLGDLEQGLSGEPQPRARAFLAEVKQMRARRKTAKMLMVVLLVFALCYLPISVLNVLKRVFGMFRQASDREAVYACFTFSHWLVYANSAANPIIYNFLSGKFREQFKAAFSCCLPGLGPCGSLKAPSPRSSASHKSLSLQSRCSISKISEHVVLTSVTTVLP
CHO parental Ca = ATP-evoked calcium signal inhibitors, parental CHO, primary screen, counter-screen for OX1R antagonist project, cell-based, fluorescence, Fluo-8 calcium dye. AID 463079, 2010. 0.63% of 330,000 active. inhibition, % at 5.6 µM. parental CHO-K1, ATP-induced calcium, Fluo-8 fluorescence;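 active means inhibition above that plate's mean sample inhibition plus 3 SD, cut at about 26% in these data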;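 further: 0% = ATP-challenged DMSO wells and 100% = DMSO wells without ATP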
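Material: Parental CHO cells | Reagent: ATP | Compound dosing: Single nominal dose of 5.6 µM per compound | Detection: Intracellular calcium via Fluo-8 no-wash fluorescent dye | Read-out: % inhibition of ATP-induced calcium mobilization | Benchmarks: Low control ATP plus DMSO, high control DMSO only | Replicates: Singlicate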
GalR3 antagonist = GalR3 antagonists in HEK293 cells, primary screen, cell-based, fluorescence readout | Galanin receptor type 3 (Homo sapiens), O60755 | HEK293 GalR3-CNG cAMP membrane potential fluorescence; galR3 body fused to GalR1 C-terminus | inhibition, % at 3 µM | 0.44% of 360,000 active | AID 651719, 2012;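 active means inhibition above the screen-wide average plus 3 SD, cut at about 13% in these data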;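 further: forskolin and galanin both at EC90 stimulate the cells; cAMP rise reported by CNG channel membrane potential dye signal; 0% = forskolin plus galanin with DMSO and 100% = forskolin alone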
GPR7 antag = GPR7 receptor antagonists, primary screen, cell-based, fluorescence, single concentration. AID 1861, 2009. GPR7-expressing cells, fluorescence antagonist assay. Neuropeptides B/W receptor type 1 (Homo sapiens), P48145. 1.1% of 290,000 active. inhibition, % at 4.4 µM; in the data active means inhibition above about 16%, passing the limit was not always enough;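 further: cells stimulated with the agonist NPW; 0% = agonist with vehicle and 100% = vehicle without agonist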
OX1R antag-2 = OX1R (HCRTR1) antagonists, primary screen, fluorescence, CHO/OX1R cells, Fluo-8 calcium, orexin A. Fluo-8 calcium fluorescence. inhibition, % at 5 µM. 0.43% of 330,000 active. AID 434989, 2010;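 active means inhibition above its plate's threshold, mean inhibition of all tested compounds on the plate plus 3 SD, cut at about 37% in these data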;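 further: 0% = orexin A challenge wells and 100% = SB-334867-A antagonist wells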
Active calls of the source: *; nt = no result shown. Sampled rows, rich in hits. Any-hit rate of the full collection: about 3.1%.

SMILES | OX1R antag-1 | CHO parental Ca | GalR3 antagonist | GPR7 antag | OX1R antag-2
CCN(CC)c1ccc(NC(=O)/C=C\c2ccccc2Cl)cc1 | 40* | -18 | -10 | 10 | 12
COc1ccc(CN(C(=O)CSc2nnc(-c3ccc(F)cc3)o2)c2ccc(F)cc2)cc1 | 23 | -6 | -9 | -7 | -9
Cn1c(SCc2ccc([N+](=O)[O-])cc2)nnc1-c1ccncc1 | 25 | -14 | -8 | -4 | -7
O=C(OCC(=O)N1CCCC1=O)c1ccc(Cl)cc1[N+](=O)[O-] | 58* | 7 | -4 | nt | -4
CC(=O)Nc1ccc(Oc2ccc([N+](=O)[O-])cc2Cl)cc1 | 10 | -8 | -2 | 9 | 0
CCCCOCC1CN(CCCC)S(=O)(=O)c2c(F)cccc2O1 (stereo not drawn) | nt | nt | -6 | nt | nt
Cc1ccccc1OCCNc1cc(N2CCN(CCO)CC2)ccc1[N+](=O)[O-] | 27 | -3 | -4 | 11 | 6
COc1ccc(/C=N/NC(=O)c2nn(-c3ccccc3)c(=O)c3c(N)scc23)cc1 | 70* | -3 | -6 | -8 | 0
CCCCOc1ccc(C(=O)Oc2ccc(C)nc2)cc1 | 12 | -13 | -5 | 7 | -3
Oc1ccccc1-c1nc(NCc2ccco2)c2ccccc2n1 | 40* | -17 | -7 | -17 | -20
CC1(c2ccc(OC(F)F)cc2)NC(=O)N(CC(=O)Nc2ccc(S(N)(=O)=O)cc2)C1=O (stereo not drawn) | 5 | -6 | -8 | -9 | -5
Cc1ccc(NC(=O)CCn2c(=O)c3cccn3c3ccccc32)c(C)c1 | 8 | -11 | -7 | -7 | -30
CCCCN(CC)S(=O)(=O)c1ccc(C(=O)N(CCCN(C)C)c2nc3cc(C)cc(C)c3s2)cc1 | 7 | 5 | -5 | 23* | -38
N#Cc1ccc(OS(=O)(=O)c2ccc(-c3ccon3)s2)cc1 | 17 | 34* | -3 | -1 | 5
COc1ccc(N2C(=O)C3CCCN3C2c2cccc(OC)c2OC)cc1 (stereo not drawn) | 14 | -10 | 4 | 9 | -13
Cc1cccc(C)c1NC(=O)C(CCc1ccccc1)N1CCN(CCN(C)C)CC1 (stereo not drawn) | nt | nt | -3 | nt | nt
Clc1ccc(Oc2ncnc3oc(-c4ccccc4)cc23)cc1 | 25 | -5 | 0 | -3 | -6
COc1ccc(-c2cc(C(=O)N/N=C/c3cccnc3)c3cc(C)cc(C)c3n2)cc1 | nt | nt | 0 | -16 | nt
Cc1cccc(NCCC(=O)c2ccc([N+](=O)[O-])cc2)c1C | 42* | -10 | 1 | -12 | -17
CCn1c(=O)c(C(=O)Nc2nc3ccccc3[nH]2)c(O)c2ccccc21 | 34 | 98* | -2 | -15 | 106*
Cc1ccc(C#CC[N+]2(CC#Cc3ccc(C)cc3)CCCCC2)cc1 | 14 | 16 | -3 | 19* | -5
OCCN(CCO)c1ccc(C(c2ccccc2Cl)c2ccc(N(CCO)CCO)cc2Cl)c(Cl)c1 | 6 | 47* | nt | 8 | 39
O=c1c2cc([N+](=O)[O-])ccc2nc2n1CCCC2 | 69* | 7 | -10 | 20 | -16
Cc1[nH]n(-c2ccc([N+](=O)[O-])cc2)c(=O)c1C=NCCN1CCN(C(=O)C(C)C)CC1 | 18 | 27* | -2 | 1 | -8
CCn1c2ccccc2c2nnc(SCCCn3c(=O)[nH]c4ccccc43)nc21 | 36* | -34 | nt | -2 | -30
SMILES | OX1R antag-1 | CHO parental Ca | GalR3 antagonist | GPR7 antag | OX1R antag-2
Cc1cccc(OCc2nc(C#N)c(N3CC(C)CC(C)C3)o2)c1 (stereo not drawn) | 8 | 38* | -3 | 21* | -39
Cc1ccc(SCCNC(=O)c2ccc(C)c(S(=O)(=O)Nc3ccccc3C)c2)cc1 | 48* | 8 | -3 | -11 | 20
O=c1[nH]c2c(Br)cnc([N+](=O)[O-])c2[nH]1 | 43* | -7 | -4 | -7 | -10
O=C(O)c1ccc(Nc2cnc3ccccc3n2)cc1 | 18 | -3 | -4 | -7 | -4
CC1=NN(c2ccccc2)C(=O)/C1=C/c1c(O)n(-c2ccc(F)c(Cl)c2)[nH]c1=O | 74* | -4 | nt | -11 | 5
COc1ccc(-c2nc(CN3CCC(C(=O)N4CCOCC4)CC3)c(C)o2)cc1C | 10 | 1 | -6 | -1 | -33
COc1ccccc1CNc1nc(NCc2ccccc2SC)c2sccc2n1 | nt | nt | -10 | nt | nt
CC1CCC(NC(=O)c2cccn2C)CC1 (stereo not drawn) | nt | nt | -2 | nt | nt
O=C1c2ccccc2-c2onc3ccc(NCc4ccco4)c1c23 | 82* | 37 | nt | -8 | 62*
O=C(Cc1ccccc1)c1ccccc1C(=O)N1CCCCC1 | -3 | -9 | -11 | -1 | -14
CCOC1=C2CN(S(=O)(=O)c3ccccc3)[C@@H](c3ccccc3)C[C@H]2[C@H]2C(=O)N(c3ccccc3)C(=O)[C@H]2C1 | nt | nt | 2 | nt | nt
CCOc1ccccc1C(=O)NCC(=O)OCC(=O)N1CCCC1 | 20 | -5 | -4 | nt | -1
Cc1ccc(S(=O)(=O)N2CCOCC2)cc1NC(=O)COC(=O)CCC(=O)c1cccs1 | 9 | -4 | 7 | 19* | -14
CCC(CC)C(=O)Nc1cccc(C(=O)Nc2ccc(S(=O)(=O)Nc3ccc(C)cc3)cc2)c1 | 54* | 10 | -6 | -4 | 55*
COC(=O)/C=C1\OCc2cc(OC)c(OC)cc21 | nt | nt | -5 | nt | nt
Nc1c(N(CCC2=CCCCC2)C(=O)Cc2ccccc2F)c(=O)[nH]c(=O)n1Cc1ccccc1 | 8 | -12 | -5 | nt | -16
CC(=O)Nc1ccc(S(=O)(=O)N(Cc2ccccc2)c2ccccn2)cc1 | 12 | -8 | -8 | -11 | -2
COc1ccc(CC(=O)NCc2nn(-c3ccccc3)nc2C)cc1OC | 13 | -26 | 2 | -16 | -30
CN(C)c1ccc(-c2ccc3oc(-c4ccsc4)cc(=O)c3c2)cn1 | 57* | -18 | -1 | nt | -4
CN(C(=O)c1ccccc1OCc1ccc(F)cc1)c1c(N)n(Cc2ccccc2)c(=O)[nH]c1=O | nt | nt | -3 | nt | nt
O=C(/C=C/c1cccc(Cl)c1)Nc1ncccn1 | 25 | -9 | -3 | -9 | -11
O=C(CSc1nnc(-c2ccc(F)cc2)o1)N1CCCC1 | 8 | 6 | -8 | 1 | 5
CCCCc1[nH]c(=O)c(C#N)c2c1CSC(C)(C)C2 | 18 | 56* | -2 | -16 | -3
CCc1ccc(NC(=O)Cn2nc(C(F)(F)F)c3c2CCC3)cc1 | 24 | 40* | -3 | -22 | 1
O=C(Nc1c(F)c(F)c(F)c(F)c1F)OC[C@@H]1CSCCS(=O)(=O)N1 | nt | nt | -3 | nt | nt
CC1Cc2ccccc2N1C(=O)c1ccc(N2CCCC2)c([N+](=O)[O-])c1 (stereo not drawn) | 29 | -5 | -4 | -12 | -26
O=C(COC(=O)c1cc(=O)c2ccccc2o1)NCc1ccc(Cl)cc1 | nt | nt | -2 | nt | nt
O=C(Nc1ccc(-n2cnnn2)cc1)C(c1ccccc1)c1ccccc1 | 15 | -8 | -8 | -8 | -12
COCCNc1ncnc2c1ncn2[C@H]1CN(Cc2ccncc2)C[C@@H](CO)O1 | nt | nt | -4 | nt | nt
